Screening data: PubChem, several laboratories
HNF4A DNA FP: change in binding of human HNF4 alpha to DNA; P41235; HNF4a-FITC DNA binding, fluorescence polarization, 1 h; activity change, % at 10 µM; actives 0.3% (n = 360,000); in the data active = activity change above about 30%, passing the limit was not always enough
CSN inh: blocks human CSN-mediated cullin deneddylation; Q92905; Purified CSN, SCF-Nedd8-OG deneddylation, fluorescence polarization; inhibition, % at 12.5 µM; actives 0.38% (n = 360,000); AID 651999;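 active = pattern-corrected inhibition above about 35%, with an unprinted fluorescence ratio check between 0.5 and 1.5, limit read from the data, passing the limit was not always enough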;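 note: 0% = enzyme with substrate and 100% = substrate without enzyme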
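Detection – fluorescence polarization · System – HEK293T-derived human Csn5 enzyme · Controls – substrate-only high control, full reaction low control · Timing – 90 min, room temperature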
Rpn11 block: blocks the human proteasome subunit Rpn11 | inhibition, % at 20 µM | actives 0.59% (n = 360,000) | human 26S proteasome, Ub4-pepOG fluorescence polarization; 20S core pre-blocked with epoxomicin;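 active = inhibition at 20 µM, scaled to each plate's controls, above about 33%, limit read from the data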
Xi reactivation: activators of X-chromosome reactivation in mouse fibroblasts | XiGFP mouse fibroblasts, % GFP-positive cells imaging, 3 d; cells co-treated with 5-aza-dC sensitizer; scaled so ellipticine positive control = 100% | activation, % at 7.58 µM | actives 0.055% (n = 360,000);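 active = mean normalized replicate activation at least 10% and every replicate at or above 10%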;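 note: 0% = median of on-plate neutral control wells and 100% = ellipticine 6 µM median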
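System: XiGFP fibroblasts, SV40-immortalized. Medium: DMEM plus 5-aza-dC sensitizer. Doses: single point. Timing: 3 d treatment, 15 min room-temperature fixation. Control set: ellipticine 6 µM.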
aDG glyco up: alpha-DG glycosylation activation. Pro5-aDG cells, alpha-DG glycosylation AlphaScreen (IIH6); 0% Pro5, 100% B10-LARGE cell signal. activation, % at 10 µM. actives 0.22% (n = 360,000). AID 624168;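 active = activation of at least 8% versus controls, or a plate z-score of at least 8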;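 note: Pro5 are CHO cells carrying HIG-tagged alpha-DG that lacks glycosylation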
TPT1 inh: C. albicans TPT1 enzyme inhibition; recombinant caTPT1, FP RNA substrate dephosphorylation; inhibition, % at 5 µM; actives 0.81% (n = 300,000);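 active = inhibition above the mean of all tested compounds plus 3 SD, set per screening campaign, cut at about 24% in these data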;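 note: plate controls were DMSO alone for no effect and ferristatin control at 100 nM for full effect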
CSN deneddyl val: Csn5 (human) deneddylation inhibition, single-concentration validation; inhibition, % at 16.6 µM; shares compounds with CSN inh; AID 720654; actives 62% (n = 540); Csn5 deneddylation of SCF-Nedd8OG, fluorescence polarization, 90 min; in the data active = inhibition above about 50%;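 note: 0% = DMSO with enzyme and 100% = no enzyme wells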
MMP-2 counter: blocks human MMP-2 in a CSN deneddylation counter-screen; shares compounds with CSN inh; recombinant MMP-2, FRET substrate fluorescence, 60 min; inhibition, % at 16.6 µM; actives 33% (n = 540);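 active = corrected plate-normalized z-score of 5 or more, or -5 or less, or inhibition of 15% or more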;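 note: plate controls were DMSO wells with enzyme for no effect and buffer wells lacking MMP-2 for full effect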
Target sequence (P08253 whole entry, looked up): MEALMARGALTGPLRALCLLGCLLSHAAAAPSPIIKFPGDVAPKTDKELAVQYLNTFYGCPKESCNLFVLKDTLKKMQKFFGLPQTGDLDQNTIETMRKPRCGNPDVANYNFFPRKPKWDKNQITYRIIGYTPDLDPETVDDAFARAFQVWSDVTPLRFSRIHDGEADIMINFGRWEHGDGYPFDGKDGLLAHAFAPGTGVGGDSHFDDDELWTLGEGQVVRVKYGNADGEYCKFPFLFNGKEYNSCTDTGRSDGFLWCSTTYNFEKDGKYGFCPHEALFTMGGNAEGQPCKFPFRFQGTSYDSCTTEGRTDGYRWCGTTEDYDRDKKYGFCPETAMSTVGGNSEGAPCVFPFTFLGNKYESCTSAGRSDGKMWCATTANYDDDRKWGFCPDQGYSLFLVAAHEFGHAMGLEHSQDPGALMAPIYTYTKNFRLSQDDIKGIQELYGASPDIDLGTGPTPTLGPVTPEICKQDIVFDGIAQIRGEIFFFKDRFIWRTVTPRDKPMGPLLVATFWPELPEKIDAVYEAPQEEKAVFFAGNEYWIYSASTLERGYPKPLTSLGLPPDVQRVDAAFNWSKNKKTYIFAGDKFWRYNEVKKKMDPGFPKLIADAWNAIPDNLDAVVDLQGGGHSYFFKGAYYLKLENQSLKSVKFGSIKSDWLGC
Thrombin counter: blocks bovine thrombin in a CSN deneddylation counter-screen; shares compounds with CSN inh; bovine thrombin cleavage of Ub4-pepOG, fluorescence polarization; inhibition, % at 16.6 µM; actives 49% (n = 540); AID 720656;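 active = inhibition at or above a set limit, with a fluorescence interference ratio between 0.5 and a set maximum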
* hit, by the source's call; x = no result shown; + = active, no number. The list is not random: actives were taken first. Their share in the collection is about 1.3%.

SMILES	HNF4A DNA FP	CSN inh	Rpn11 block	Xi reactivation	aDG glyco up	TPT1 inh	CSN deneddyl val	MMP-2 counter	Thrombin counter
CO[C@@H]1CN(C)C(=O)c2ccc(NS(=O)(=O)c3ccc(-c4ccccc4)cc3)cc2OC[C@@H](C)NC[C@@H]1C	x	x	x	-0.5	x	x	x	x	x
Cc1ccc(/C=C2\SC(=S)N(CC3CCCO3)C2=O)o1 (stereo unspecified)	16.1	73.8*	x	0.2	0.3	24.0	102.7*	32.8*	34.2*
COc1ccc(CNC(=O)C[C@@H]2C[C@@H]3c4cc(NC(=O)CC5CC5)ccc4O[C@@H]3[C@@H](CO)O2)cc1	x	x	x	0.0	x	x	x	x	x
Cc1ccc(-n2cccc2/C=C2\C(=N)N3N=C(c4ccco4)SC3=NC2=O)cc1	-3.5	61.2*	x	0.0	-0.2	9.7	16.0	18.8*	-4.6
Cc1ccc(S(=O)(=O)N2[C@@H](c3ccc(Cl)cc3)C(C(=O)O)=C[C@H]2CC2CCCC2)cc1	-2.0	9.0	10.5	0.1	-0.1	x	x	x	x
CCOC(=O)C1=C(C)N=c2s/c(=C\c3ccc(C(=O)O)cc3)c(=O)n2C1c1ccc(OC)cc1OC (stereo unspecified)	1.5	7.4	5.9	0.0	0.0	0.9	x	x	x
CCCc1nc2c(=O)n(C)c(=O)nc-2n(C)n1	157.2*	76.4*	9.8	5.7	0.0	x	-10.3	4.6	-27.9
COc1cc(-c2nnc(SCc3cc(=O)oc4cc(O)c(O)cc34)o2)cc(OC)c1OC	-49.2	47.3*	-14.9	x	0.1	9.1	x	31.6*	33.7*
C[C@@H]1CN([C@H](C)CO)C(=O)c2cc(-c3ccccc3)cnc2O[C@H]1CN(C)C(=O)Cc1ccccc1	x	x	x	-0.4	x	x	x	x	x
COc1cc(/C=N/N2C(=O)CSC2=S)cc(Br)c1O	75.8*	117.8*	x	0.3	0.0	x	-52.1	24.1*	88.5*
Cc1ccc(NC(=O)CN2C(=O)S/C(=C/c3ccc(-c4cc(C(=O)O)ccc4C)o3)C2=O)cc1C	-12.7	64.0*	31.4	x	0.1	7.4	75.9*	18.3*	2.5
C[C@H]1CN([C@@H](C)CO)C(=O)c2cccc(NC(=O)c3cnccn3)c2O[C@H]1CN(C)Cc1ccc(Cl)c(Cl)c1	x	x	x	0.0	x	x	x	x	x
O=C(O)c1ccccc1-c1ccc(/C=C2\SC(=O)N(c3ccccc3)C2=O)o1	7.6	5.2	9.8	0.0	0.1	9.7	x	x	x
N#CC(C#N)=C(N)/C(C#N)=C/c1cc(O)c(O)c(O)c1	28.1	122.1*	x	0.1	0.2	21.9	10.8	9.3	57.4*
Cn1nc(-c2ccccn2)nc2c(=O)n(C)c(=O)nc1-2	152.6*	57.0*	23.4	0.0	-0.1	-4.7	28.1	-4.3	-26.5
COc1ccc(NC2c3ccccc3C(=O)N2c2cccnc2)cc1 (stereo unspecified)	-0.8	2.6	-7.7	-0.2	0.0	1.4	x	x	x
C=CCn1c(O)c(N=Nc2ccccc2O)c2ccccc21	84.1*	47.2*	x	1.6	-0.2	x	+	-5.7	32.5*
N#C/C(=C/c1cc(Cl)c(O)c(Cl)c1)C(=O)N1CCCCC1	3.7	-4.3	-3.9	0.0	0.1	-1.5	x	x	x
CC1=CN2C(=N)/C(=C/c3ccco3)C(=O)N=C2S1	0.7	-2.4	-3.4	-0.2	0.3	0.8	x	x	x
O=C(C[C@H]1CC[C@@H]2[C@H](COC[C@@H](O)CN2Cc2cccc(C(F)(F)F)c2)O1)NCc1ccc(Cl)cc1	x	x	x	0.0	x	x	x	x	x
O=[N+]([O-])C(=C1SCCS1)C(=C(Cl)Cl)N1CCCCC1	3.0	-5.0	-1.0	0.0	-0.7	-6.4	x	x	x
CCN(CC)c1ccc(C=Nc2ccc(N(C)C)cc2)c(O)c1	104.3	42.5*	x	x	-0.2	6.5	127.7*	-10.8	37.3*
O=C1/C(=C/c2ccc(O)c(O)c2)SC(=S)N1Nc1ccccc1	28.3	54.0*	x	x	-0.6	x	47.1	17.5*	53.9*
Nc1ccc(-c2nc3ccccc3s2)cn1	1.6	1.6	4.4	0.0	-0.1	1.2	x	x	x
C[C@H]1CN([C@@H](C)CO)C(=O)c2cc(NC(=O)C3CC3)ccc2O[C@H]1CN(C)Cc1ccccc1	x	x	x	0.0	x	x	x	x	x
SMILES	HNF4A DNA FP	CSN inh	Rpn11 block	Xi reactivation	aDG glyco up	TPT1 inh	CSN deneddyl val	MMP-2 counter	Thrombin counter
O=C(CSc1n[nH]c(=O)[nH]c1=O)Nc1ccc2c(c1)C(=O)c1ccccc1C2=O	-67.7	48.0*	3.8	-0.1	0.1	-8.0	x	69.2*	-9.1
O=C(Nc1cccc(-c2cnc3ccccc3n2)c1)c1cccc(NC(=O)c2ccco2)c1	6.4	41.3*	73.7*	x	0.1	1.6	x	0.8	16.9*
O=C(NCc1cc(C(F)(F)F)ccc1Cl)c1cccc2c1C(=O)c1ccc(N3CCC(N4CCCCC4)CC3)cc1S2(=O)=O	139.6*	81.6*	x	1.6	-0.6	x	-38.4	-18.0	45.6*
Cc1cc2c(SCC(=O)Nc3cccc(O)c3)ncnc2s1	-20.3	35.7*	36.1	0.6	-0.1	x	84.9*	12.5	0.8
O=[N+]([O-])c1ccc(/C=C/C2=NN(c3ccccc3)C(c3ccco3)C2)o1 (stereo unspecified)	25.8	62.3*	x	5.2	-0.3	x	41.9	-3.4	20.8*
Cc1ccc(-c2cc3nc(C)cc(C)n3n2)cc1	-2.7	-11.9	3.6	0.6	0.0	-1.6	x	x	x
CNC(=O)C[C@@H]1CC[C@@H]2[C@H](COC[C@H](O)CN2Cc2ccccc2F)O1	x	x	x	0.3	x	x	x	x	x
O=C(C[C@@H]1C[C@H]2c3cc(NC(=O)C4CCC4)ccc3O[C@H]2[C@H](CO)O1)NC1CCCCC1	x	x	x	0.1	x	x	x	x	x
C[C@@H]1CN([C@H](C)CO)C(=O)c2cc(NS(=O)(=O)c3ccc(F)cc3)ccc2O[C@H]1CN(C)Cc1ccc(C(=O)O)cc1	x	x	x	-1.3	x	x	x	x	x
CC(C)(C)[C@H](N)C(=O)N[C@H]1CCC2C3CC=C4C[C@@H](O)CC[C@]4(C)C3CC[C@@]21C (stereo partly specified)	4.5	48.9*	11.9	-0.1	0.2	x	-23.3	3.0	15.6*
Cc1[nH]nc2c1C(c1ccc(F)cc1)C(C#N)=C(N)O2 (stereo unspecified)	-0.1	1.6	-0.8	x	0.2	1.0	x	x	x
CCCC(=O)Nc1ccc2c(c1)OC[C@H](C)N(Cc1ccccn1)C[C@@H](C)[C@H](OC)CN(C)C2=O	x	x	x	0.0	x	x	x	x	x
